# Measured values collected from several papers.
# Each line is one published result; the experiments were not run side by side.
# Read-out: cell growth or viability
Structure (SMILES),cell line,technique,time,IC50
O=C(NO)c1ccc(Cn2cnc3c(Nc4cccc([N+](=O)[O-])c4)ncnc32)cc1,NALM-6,MTT,72 h,1900 nM
C=CCN1C(=O)C(=Nc2cccc(C)c2)c2ccccc21,L02,MTT,48 h,14100 nM
Nc1nnc(-c2ccccc2O)cc1N1CC2CCC(C1)N2c1ccnc(F)c1,NCI-H1944,ATP luminescence,7 days,> 1000 nM
O=C1C(=Nc2ccc(Cl)cc2)c2ccccc2N1Cc1cccc(Cl)c1,L02,MTT,48 h,32000 nM
O=C(NO)c1ccc(Cn2cnc3c(Nc4ccc(Cl)cc4)ncnc32)cc1,NALM-6,MTT,72 h,410 nM
Cc1cccc(N=C2C(=O)N(Cc3ccc(Br)cc3)c3ccccc32)c1,L02,MTT,48 h,26000 nM
C=C1C[C@@]23CC[C@H]4[C@@](C)(CCC[C@@]4(C)C(=O)O)[C@@H]2CC[C@@H]1C3,MOLT-3,XTT,75 h,116000 nM
CCOc1cc2ncc(C#N)c(Nc3ccc(OCc4ccccn4)c(Cl)c3)c2cc1NC(=O)/C=C/CN(C)C,HCC1419,ATP luminescence,,14 nM
C(=N\Nc1cc(N/N=C/c2ccc3ccccc3n2)nc(-c2ccccc2)n1)/c1ccc2ccccc2n1,L02,MTT,48 h,> 100000 nM
O=C(NO)c1ccc(Cn2cnc3c(Nc4ccc(F)c(Cl)c4)ncnc32)cc1,NALM-6,MTT,72 h,2020 nM
CC(C)c1cccc(C(C)C)c1N=C1C(=O)Nc2ccccc21,L02,MTT,48 h,31600 nM
C(=N\Nc1cc(N/N=C/c2cccc3cccnc23)nc(-c2ccccc2)n1)/c1cccc2cccnc12,L02,MTT,48 h,> 100000 nM
C=C[C@]1(C)C=C2CC[C@H]3C(C)(C)CCC[C@]3(C)[C@H]2CC1,MOLT-3,XTT,75 h,125000 nM
CN(C)C(=O)c1cc2cnc(Nc3ccc(-c4ccc5c(=O)cc(N6CCOCC6)oc5c4)cc3)nc2n1C1CCCC1,Hs68,ATP luminescence,72 h,1150 nM
Cc1nc(Nc2ncc(C(=O)Nc3c(C)cccc3Cl)s2)cc(N2CC[C@H](O)C2)n1,REH,ATP luminescence,72 h,> 10000 nM
Nc1ccccc1NC(=O)c1ccc(Cn2cnc3c(Nc4ccc(Br)cc4F)ncnc32)cc1,NALM-6,MTT,72 h,1540 nM
O=C1Nc2ccccc2C1=Nc1ccc(Cl)cc1,L02,MTT,48 h,28400 nM
COc1cc([C@@H]2c3cc4c(cc3[C@@H](O[C@@H]3O[C@@H]5CO[C@@H](C)O[C@H]5[C@H](O)[C@H]3O)[C@H]3COC(=O)[C@H]23)OCO4)cc(OC)c1O,MOLT-3,XTT,75 h,78 nM
COc1cc([C@@H]2c3cc4c(cc3[C@@H](O[C@@H]3O[C@@H]5CO[C@@H](C)O[C@H]5[C@H](O)[C@H]3O)[C@H]3COC(=O)[C@H]23)OCO4)cc(OC)c1O,MOLT-3,XTT,,61 nM
COc1c(Cl)cccc1Nc1c(-c2ccncc2OC[C@@H]2COCCO2)[nH]c2c1C(=O)NCC2,HCC1419,ATP luminescence,,6.4 nM
COc1cc(N=C2C(=O)Nc3ccccc32)cc(OC)c1,L02,MTT,48 h,> 100000 nM
Cc1ncsc1-c1ccc([C@H](C)NC(=O)[C@@H]2C[C@@H](O)CN2C(=O)[C@@H](NC(=O)CN2CCN(c3cc(-c4ccccc4O)nnc3N)CC2)C(C)(C)C)cc1,NCI-H1944,ATP luminescence,7 days,215 nM
CC(C)c1cccc(C(C)C)c1N=C1C(=O)N(Cc2cccc(Cl)c2)c2ccccc21,L02,MTT,48 h,72500 nM
CC(C)(C)c1cnc(CSc2cnc(NC(=O)C3CCN(C(=O)CCCCCCCN4Cc5cc6c(cc5C4)C(=O)N(C4CCC(=O)NC4=O)C6=O)CC3)s2)o1 (stereo not drawn),REH,MTT,,6.6 nM
